Experiments:
[1] = tested on: LNCaP; test: Antiproliferative activity against human LNCAP cells after 3 days; type: functional, cell-based
How it was run: (§1)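 LNCaP cells seeded at 10,000 per well in RPMI 1640 with 10% charcoal-stripped serum and 1% AAS, then held 3 days at 37 °C. Medium was then replaced with serial compound dilutions, either without DHT (agonism mode) or with DHT (antagonism mode).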

[2] = target: T1, Androgen receptor (Homo sapiens, UniProt P10275); test: Antagonist activity at androgen receptor (unknown origin)
T1 sequence (P10275 whole entry): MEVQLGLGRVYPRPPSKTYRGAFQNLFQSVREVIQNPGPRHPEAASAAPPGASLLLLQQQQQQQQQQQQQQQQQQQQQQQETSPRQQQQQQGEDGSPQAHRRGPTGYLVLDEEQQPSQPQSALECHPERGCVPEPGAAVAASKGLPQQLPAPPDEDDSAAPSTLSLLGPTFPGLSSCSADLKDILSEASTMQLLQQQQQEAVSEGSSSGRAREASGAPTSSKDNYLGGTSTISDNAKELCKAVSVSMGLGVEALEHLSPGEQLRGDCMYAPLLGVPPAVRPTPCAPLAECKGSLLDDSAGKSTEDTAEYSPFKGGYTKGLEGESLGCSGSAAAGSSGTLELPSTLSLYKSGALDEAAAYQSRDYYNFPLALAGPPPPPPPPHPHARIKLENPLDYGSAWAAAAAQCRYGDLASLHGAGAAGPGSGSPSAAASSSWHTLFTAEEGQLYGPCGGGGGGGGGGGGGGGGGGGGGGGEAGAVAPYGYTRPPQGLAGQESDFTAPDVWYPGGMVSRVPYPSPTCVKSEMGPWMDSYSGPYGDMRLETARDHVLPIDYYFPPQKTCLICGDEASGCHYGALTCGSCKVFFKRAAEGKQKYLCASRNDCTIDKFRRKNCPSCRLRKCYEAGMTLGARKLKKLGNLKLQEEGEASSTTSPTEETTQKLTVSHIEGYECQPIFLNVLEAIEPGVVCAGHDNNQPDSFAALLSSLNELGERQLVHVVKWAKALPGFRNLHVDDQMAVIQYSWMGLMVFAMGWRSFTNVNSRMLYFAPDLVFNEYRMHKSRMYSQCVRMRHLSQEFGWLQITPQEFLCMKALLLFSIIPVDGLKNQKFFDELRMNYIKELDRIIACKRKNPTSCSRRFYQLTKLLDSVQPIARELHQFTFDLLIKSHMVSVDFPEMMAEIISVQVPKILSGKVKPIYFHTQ

[3] = target: T1, Androgen receptor; test: Partial agonist activity at androgen receptor (unknown origin); how it was run: as §1
[4] = tested on: Rattus norvegicus; test: Clearance in rat at 5 mg/kg, po; type: ADME, organism-based; conditions: in vivo
How it was run: (§2)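 Rats (n = 3) were given a single 5 mg/kg oral dose in 0.5% HPMC. Blood was taken into EDTA tubes at 15 and 30 min and 1, 2, 4, 8 and 24 h. Plasma was obtained by centrifugation and proteins were precipitated with acetonitrile. Bioavailability was calculated against a 1 mg/kg iv dose.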

[5] = Tmax in rat at 5 mg/kg, po; type: ADME, organism-based; conditions: in vivo; how it was run: as §2
[6] = Volume of distribution in rat at 1 mg/kg, iv; type: ADME, organism-based; conditions: in vivo
How it was run: (§3)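 Rats (n = 3) were given a single 1 mg/kg iv dose in 20% hydroxypropyl-β-cyclodextrin. Blood was taken into EDTA tubes at 5, 15 and 30 min and 1, 2, 4, 8 and 24 h. Plasma was obtained by centrifugation and proteins were precipitated with acetonitrile before analysis.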

[7] = tested on: Rattus norvegicus; test: Half life in rat at 5 mg/kg, po; type: ADME, organism-based; conditions: in vivo; how it was run: as §2
[8] = MRT (last) in rat at 5 mg/kg, po; type: ADME, organism-based; conditions: in vivo; how it was run: as §2
[9] = Half life in rat at 1 mg/kg, iv; type: ADME, organism-based; conditions: in vivo; how it was run: as §3
[10] = AUC (0 to time) in rat at 1 mg/kg, iv; type: ADME, organism-based; conditions: in vivo
How it was run: (§4)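 Rats (n = 3) given a single 1 mg/kg iv dose in 20% HP-b-CD. Blood was drawn into EDTA tubes at 5, 15 and 30 min and at 1, 2, 4, 8 and 24 h. Plasma was separated by centrifugation, mixed with acetonitrile:H2O (1:1 v/v) and protein-precipitated with acetonitrile.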

[11] = MRT (last) in rat at 1 mg/kg, iv; type: ADME, organism-based; conditions: in vivo; how it was run: as §3
[12] = Cmax in rat at 1 mg/kg, iv; type: ADME, organism-based; design: dose 1 mg/kg, route intravenous; conditions: in vivo; how it was run: as §3
[13] = MRT (INF) in rat at 1 mg/kg, iv; type: ADME, organism-based; conditions: in vivo; how it was run: as §3
[14] = Oral bioavailability in rat at 5 mg/kg; type: ADME, organism-based; conditions: in vivo; how it was run: as §2
[15] = AUC (0 to time) in rat at 5 mg/kg, po; type: ADME, organism-based; conditions: in vivo
How it was run: (§5)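 Rats (n = 3) received a single 5 mg/kg oral dose in 0.5% HPMC. EDTA blood samples were taken at 15 and 30 min and at 1, 2, 4, 8 and 24 h. Plasma was obtained by centrifugation, mixed with acetonitrile:H2O (1:1 v/v) and precipitated with acetonitrile.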

[16] = AUC (0 to infinity) in rat at 5 mg/kg, po; type: ADME, organism-based; design: dose 5 mg/kg, route oral, time infinity; conditions: in vivo; how it was run: as §5
[17] = Volume of distribution at steady state in rat at 1 mg/kg, iv; type: ADME, organism-based; conditions: in vivo, read-out: Vdss; how it was run: as §3
[18] = Tmax in rat at 1 mg/kg, iv; type: ADME, organism-based; conditions: in vivo; how it was run: as §3
[19] = AUC (0 to infinity) in rat at 1 mg/kg, iv; type: ADME, organism-based; design: dose 1 mg/kg, route intravenous, time infinity; conditions: in vivo; how it was run: as §4
[20] = tested on: Rattus norvegicus; test: Volume of distribution at steady state in rat at 5 mg/kg, po; type: ADME, organism-based; conditions: in vivo; how it was run: as §2
[21] = Clearance in rat at 1 mg/kg, iv; type: ADME, organism-based; conditions: in vivo; how it was run: as §3
[22] = Cmax in rat at 5 mg/kg, po; type: ADME, organism-based; design: dose 5 mg/kg, route oral; conditions: in vivo; how it was run: as §2
[23] = MRT (INF) in rat at 5 mg/kg, po; type: ADME, organism-based; conditions: in vivo; how it was run: as §2
[24] = tested on: Rattus norvegicus; test: Volume of distribution in rat at 5 mg/kg, po; type: ADME, organism-based; conditions: in vivo; how it was run: as §2
[25] = Homo sapiens, LNCaP, 72 h, read-out: IC50

CNC(=O)c1ccc(N2C(=S)N(c3ccc(C#N)c(C(F)(F)F)c3)C(=O)C23CCN(C)CC3)cc1F
IC50 [1, 25]: > 10000 nM

CNC(=O)c1ccc(N2C(=S)N(c3ccc(C#N)c(C(F)(F)F)c3)C(=O)C2(C)COCc2ccccc2)cc1F (racemic)
Ki [2]: 514 nM | IC50 [1, 25]: 2300 nM

CNC(=O)c1ccc(NC(=S)Nc2ccc(C#N)c(C(F)(F)F)c2)cc1F
IC50 [1, 25]: > 10000 nM

CNC(=O)c1ccc(N2C(=S)N(c3ccc(C#N)c(C(F)(F)F)c3)C(=O)C2C)cc1F (racemic)
Ki [3]: 257 nM | IC50 [1, 25]: 944 nM

CNC(=O)c1ccc(N2C(=S)N(c3ccc(C#N)c(C(F)(F)F)c3)C(=O)C23CCOCC3)cc1F
Ki [2]: 126 nM | IC50 [1, 25]: 540 nM

CNC(=O)c1ccc(N2C(=S)N(c3cnc(C#N)c(C(F)(F)F)c3)C(=O)C23CCC3)cc1F [APALUTAMIDE]
IC50 [1, 25]: 174 nM

CNC(=O)c1ccc(N2C(=S)N(c3ccc(C#N)c(C(F)(F)F)c3)C(=O)C2(C)C)cc1F [ENZALUTAMIDE]
IC50 [1, 25]: 127 nM

CNC(=O)c1ccc(N2C(=S)N(c3ccc(C#N)c(C(F)(F)F)c3)C(=O)[C@@]23CCOC3)cc1F
Ki [2]: 215 nM | IC50 [1, 25]: 2000 nM

CNC(=O)c1ccc(N2C(=S)N(c3ccc(C#N)c(C(F)(F)F)c3)C(=O)[C@@H]2C)cc1F
Ki [3]: 95.3 nM | IC50 [1, 25]: 398 nM

CNC(=O)c1ccc(N2C(=S)N(c3ccc(C#N)c(C(F)(F)F)c3)C(=O)C2(COC)COC)cc1F
Ki [2]: 585 nM | IC50 [1, 25]: 3370 nM

CNC(=O)c1ccc(N2C(=S)N(c3ccc(C#N)c(C(F)(F)F)c3)C(=O)C2(C)CC(=O)O)cc1F (racemic)
Ki [2]: Not Active | IC50 ([1]; lncap): Not Active

CNC(=O)c1ccc(N2CCC(=O)N(c3ccc(C#N)c(C(F)(F)F)c3)C2=S)cc1F
Ki [2]: 576 nM | IC50 [1, 25]: 3010 nM

N#Cc1ccc(N2C(=O)[C@]3(CCOC3)N(c3ccc(C(N)=O)c(F)c3)C2=S)cc1C(F)(F)F
CL [4]: 60 mL/min/kg | Tmax [5]: 2 h | Vd [6]: 7 L/kg | t1/2 [7]: 1.8 h | MRT last [8]: 3.1 h | half-life [9]: 1.5 h | AUC [10]: 295 ng·h/mL | MRT last [11]: 1.6 h | Cmax [12]: 185 ng/mL | MRT inf [13]: 1.8 h | bioavailability [14]: 87% | AUC [15]: 1280 ng·h/mL | AUC(0-inf) [16]: 1390 ng·h/mL | Vd [17]: 6.1 L/kg | Tmax [18]: 4.98 min | Ki [2]: 14.1 nM | IC50 [1, 25]: 71.4 nM | AUC(0-inf) [19]: 303 ng·h/mL | Vdss [20]: 22.3 L/kg | clearance [21]: 55 mL/min/kg | Cmax [22]: 261 ng/mL | MRT inf [23]: 3.7 h | Vd [24]: 9.4 L/kg

Reference: ChEMBL document CHEMBL3588823, “Design, synthesis and biological evaluation of novel 5-oxo-2-thioxoimidazolidine derivatives as potent androgen receptor antagonists” (Eur J Med Chem, 2015)
